Data reported in the array DNA melting data of Ke et al. (doi:10.1101/2024.01.08.574731).

What was measured:
[1] = folding enthalpy; higher = less favourable; fluorescence melt of hairpins on a sequencing array, two-state fit; settings: sodium 0.088 M
Summary of the method: (§1)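 In 50 mM Na-HEPES pH 8.0 containing 25 mM NaCl, hairpins from the library on a sequenced MiSeq flow cell were imaged for Cy3 fluorescence at 2.5 °C steps up to 60 °C, with Cy3 and quencher oligos annealed. After normalisation to pre-quench Cy3 and to control constructs, two-state fits with bootstrapping gave melting temperature and folding enthalpy. Four replicates were combined by inverse-variance weighting, and fitted temperatures were shifted up by 9.35 °C to match UV melts.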

[2] = melting temperature; fluorescence melt of hairpins on a sequencing array, two-state fit, raised by 9.35 °C to match UV melts; settings: sodium 0.088 M
Summary of the method: as §1

GGCTATGCGAAAGCAGCC (((..(((....))))))
folding enthalpy [1]: -27.3 kcal/mol
Tm [2]: 55.6 °C

GGCTCAGCGAAAGCTGCC (((..(((....))))))
folding enthalpy [1]: -12.3 kcal/mol
Tm [2]: 44.2 °C

GGCTCCACGAAAGTGGCC (((..(((....))))))
folding enthalpy [1]: -11.8 kcal/mol
Tm [2]: 37.6 °C

GGCTCCGAAAGGAAGCC ((((((....))).)))
folding enthalpy [1]: -37.7 kcal/mol
Tm [2]: 64.1 °C

GGCTCCGAAAGGATGCC ((((((....))).)))
folding enthalpy [1]: -31 kcal/mol
Tm [2]: 62.6 °C

GGCTCGACGAAAGTCGCC (((..(((....))))))
folding enthalpy [1]: -8 kcal/mol
Tm [2]: 35.1 °C

GGCTCGGGAAACCGGGCC (((.(((....))).)))
folding enthalpy [1]: -38.4 kcal/mol
Tm [2]: 66 °C

GGCTCGGGAAACCGGGTC (.(.(((....))).).)
folding enthalpy [1]: -28.2 kcal/mol
Tm [2]: 46.9 °C

GGCTCTCGAAAGAGTGCC (((.(((....))).)))
folding enthalpy [1]: -49.1 kcal/mol
Tm [2]: 58.1 °C

GGCTCTGAAAAGAGCC ((((((....))))))
folding enthalpy [1]: -38.3 kcal/mol
Tm [2]: 68.9 °C

GGCTCTGGAAACAGGGCC (((.(((....))).)))
folding enthalpy [1]: -27.7 kcal/mol
Tm [2]: 58.1 °C

GGCTGAGGAAACTCAGTC (.(((((....))))).)
folding enthalpy [1]: -41.6 kcal/mol
Tm [2]: 51.3 °C

GGCTGAGGAAACTCGGCC (((.(((....))).)))
folding enthalpy [1]: -46.7 kcal/mol
Tm [2]: 58.3 °C

GGCTGAGGAAACTTAGCC ((((.((....)).))))
folding enthalpy [1]: -36.3 kcal/mol
Tm [2]: 50.2 °C

GGCTGAGGAAACTTGGCC (((..((....))..)))
folding enthalpy [1]: -30.8 kcal/mol
Tm [2]: 43.8 °C

GGCTGCGAAAGCACAGCC ((((((....)))..)))
folding enthalpy [1]: -25.6 kcal/mol
Tm [2]: 57.8 °C

GGCTGCGAAAGCACGGCC ((((((....)))..)))
folding enthalpy [1]: -23.4 kcal/mol
Tm [2]: 53.5 °C

GGCTGCGAAAGCACTGCC ((((((....)))..)))
folding enthalpy [1]: -20.5 kcal/mol
Tm [2]: 50.9 °C

GGCTGCGAAAGCAGGGCC ((((((....)))..)))
folding enthalpy [1]: -13 kcal/mol
Tm [2]: 53.1 °C

GGCTGCGAAAGCATCGCC ((((((....)))..)))
folding enthalpy [1]: -21.8 kcal/mol
Tm [2]: 48.5 °C

GGCTGGACGAAAGTCGCC (((..(((....))))))
folding enthalpy [1]: -20.2 kcal/mol
Tm [2]: 52.5 °C

GGCTGGGGAAACCCGGCC (((.(((....))).)))
folding enthalpy [1]: -39.7 kcal/mol
Tm [2]: 66.6 °C

GGCTGGGGAAACTCGGCC (((.(.(....).).)))
folding enthalpy [1]: -36.5 kcal/mol
Tm [2]: 49.4 °C

GGCTTACCGAAAGGTGCC (((..(((....))))))
folding enthalpy [1]: -23.1 kcal/mol
Tm [2]: 50.2 °C

GGCTTAGGAAACTAAACC ((.((((....)))).))
folding enthalpy [1]: -15.7 kcal/mol
Tm [2]: 31.8 °C

GGCTTAGGAAACTAAGTC (.(((((....))))).)
folding enthalpy [1]: -32.5 kcal/mol
Tm [2]: 44.4 °C

GGCTTAGGAAACTGAGCC ((((.((....)).))))
folding enthalpy [1]: -44.6 kcal/mol
Tm [2]: 50.4 °C

GGCTTCCGAAAGGAGCC (((.(((....))))))
folding enthalpy [1]: -37.1 kcal/mol
Tm [2]: 60 °C

GGCTTCGAAAGAACAGCC ((((((....)))..)))
folding enthalpy [1]: -29.7 kcal/mol
Tm [2]: 43.1 °C

GGCTTCGAAAGAAGAGCC ((((((....)))..)))
folding enthalpy [1]: -21.8 kcal/mol
Tm [2]: 45.3 °C

GGCTTCGAAAGAAGTGCC ((((((....)))..)))
folding enthalpy [1]: -16.1 kcal/mol
Tm [2]: 42.6 °C

GGCTTCGCGAAAGCGGCC (((..(((....))))))
folding enthalpy [1]: -16.4 kcal/mol
Tm [2]: 48.8 °C

GGCTTCGGAAACGAAACC ((.((((....)))).))
folding enthalpy [1]: -25.4 kcal/mol
Tm [2]: 44.8 °C

GGCTTCGGAAACGGAGTC (.((.((....)).)).)
folding enthalpy [1]: -24.1 kcal/mol
Tm [2]: 39.9 °C

GGCTTCTCGAAAGAGGCC (((..(((....))))))
folding enthalpy [1]: -24.4 kcal/mol
Tm [2]: 47.1 °C

GGCTTGAAAAAGCC (((((....)))))
folding enthalpy [1]: -31.3 kcal/mol
Tm [2]: 59.6 °C

GGCTTGCCGAAAGGCGCC (((..(((....))))))
folding enthalpy [1]: -14 kcal/mol
Tm [2]: 55.8 °C

GGCTTTGGAAACAAAACC ((.((((....)))).))
folding enthalpy [1]: -27.3 kcal/mol
Tm [2]: 36.8 °C

GGCTTTTCGAAAGAAGCC (((..(((....))))))
folding enthalpy [1]: -33.7 kcal/mol
Tm [2]: 45.6 °C

GGGAACGAAAGTTGCCCC ((((((....)))..)))
folding enthalpy [1]: -10.7 kcal/mol
Tm [2]: 68.7 °C

GGGAACGAAAGTTTTCCC ((((((....)))..)))
folding enthalpy [1]: -19.1 kcal/mol
Tm [2]: 35.5 °C

GGGAACGGAAACGCTCCC ((((.((....)).))))
folding enthalpy [1]: -36.6 kcal/mol
Tm [2]: 52.1 °C

GGGAACGGAAACGTTTCC ((.((((....)))).))
folding enthalpy [1]: -35.2 kcal/mol
Tm [2]: 53.7 °C

GGGAATCGAAAGATGCCC (((.(((....))).)))
folding enthalpy [1]: -44.3 kcal/mol
Tm [2]: 54.6 °C

GGGACAGCGAAAGCTCCC (((..(((....))))))
folding enthalpy [1]: -19 kcal/mol
Tm [2]: 46.1 °C

GGGACAGGAAACTGCCCC (((.(((....))).)))
folding enthalpy [1]: -35.2 kcal/mol
Tm [2]: 50.8 °C

GGGACATCGAAAGATCCC (((..(((....))))))
folding enthalpy [1]: -18.5 kcal/mol
Tm [2]: 36.1 °C

GGGACCCCGAAAGGGCCC (((..(((....))))))
folding enthalpy [1]: -20.3 kcal/mol
Tm [2]: 58.6 °C

GGGACCCGAAAGGGCCCC (((.(((....))).)))
folding enthalpy [1]: -23.6 kcal/mol
Tm [2]: 67.8 °C

GGGACCGAAAGGTCGCCC ((((((....)))..)))
folding enthalpy [1]: -10.3 kcal/mol
Tm [2]: 57.5 °C

GGGACCGAAAGGTTACCC ((((((....)))..)))
folding enthalpy [1]: -17.6 kcal/mol
Tm [2]: 47 °C

GGGACGCGAAAGCGCCC (((.(((....))))))
folding enthalpy [1]: -15.4 kcal/mol
Tm [2]: 64.7 °C

GGGACTGCGAAAGCACCC (((..(((....))))))
folding enthalpy [1]: -9.02 kcal/mol
Tm [2]: 37.3 °C

GGGACTGGAAACAGTTCC ((.((((....)))).))
folding enthalpy [1]: -36.1 kcal/mol
Tm [2]: 51.4 °C

GGGAGAGAAATCTCCC ((((((....))))))
folding enthalpy [1]: -35 kcal/mol
Tm [2]: 56.4 °C

GGGAGAGGAAACTCTCCC (((((((....)))))))
folding enthalpy [1]: -42.9 kcal/mol
Tm [2]: 64.8 °C

GGGAGAGGAAACTTTCCC ((((.((....)).))))
folding enthalpy [1]: -27.3 kcal/mol
Tm [2]: 42.1 °C

GGGAGCCCGAAAGGGCCC (((..(((....))))))
folding enthalpy [1]: -10.7 kcal/mol
Tm [2]: 58.8 °C

GGGAGCGAAAGCTACCCC ((((((....)))..)))
folding enthalpy [1]: -12 kcal/mol
Tm [2]: 59.8 °C

GGGAGCGAAAGCTCACCC ((((((....)))..)))
folding enthalpy [1]: -11.2 kcal/mol
Tm [2]: 57.2 °C

GGGAGCGAAAGCTCTCCC ((((((....)))..)))
folding enthalpy [1]: -11.8 kcal/mol
Tm [2]: 52.2 °C

GGGAGCGAAAGCTGACCC ((((((....)))..)))
folding enthalpy [1]: -16.5 kcal/mol
Tm [2]: 45.9 °C

GGGAGCGAAAGCTGCCC ((((((....))).)))
folding enthalpy [1]: -15.1 kcal/mol
Tm [2]: 60.5 °C

GGGAGCGGAAACACCCCC (((.(.(....).).)))
folding enthalpy [1]: -16 kcal/mol
Tm [2]: 28.2 °C

GGGAGCTCGAAAGAGCCC (((..(((....))))))
folding enthalpy [1]: -11.2 kcal/mol
Tm [2]: 57.2 °C

GGGAGGCGAAAGCCCCC (((.(((....))))))
folding enthalpy [1]: -19.2 kcal/mol
Tm [2]: 66.3 °C

GGGAGGGCGAAAGCCCCC (((..(((....))))))
folding enthalpy [1]: -10.6 kcal/mol
Tm [2]: 55.3 °C

GGGAGGGGAAACCCCCCC (((.(((....))).)))
folding enthalpy [1]: -38.7 kcal/mol
Tm [2]: 53.3 °C
